According to ChEMBL document CHEMBL1122384, “Synthesis and evaluation of 24-(isopropyl[75Se]seleno)chol-5-en-3 beta-ol” (J Med Chem, 1983):

How the values were obtained:
Rattus norvegicus [1] = assay: Tested for distribution of radioactivity in female rat tissue at 3 day after intravenous administration in blood; assay type: ADME, organism-based; conditions: in vivo, 72 h
How it was run: (§1)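 Female Fischer 344 rats (160–180 g), food and water ad libitum, received 5–10 μCi i.v. via lateral tail vein (1 mL Tween 80–EtOH–saline) under light Et₂O anesthesia. At each time they were anesthetized and decapitated, and organs were rinsed in saline, blotted, weighed and gamma counted. Values are % dose/g, mean and range of 3 rats.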

Homo sapiens [2] = organism: Homo sapiens; assay: Adsorbed radiation dose value was calculated to human spleen; assay type: functional
How it was run: (§2)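 Human absorbed radiation dose estimated by the standard MIRD method from rat tissue distribution (% dose/g, 1 h–21 days) and excretion data. Excretion came from three individually caged female rats, with urine and feces collected daily over 21 days.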

Rattus norvegicus [3] = assay: Tested for distribution of radioactivity in female rat tissue at 14d ay after intravenous administration in adrenal; assay type: ADME, organism-based; conditions: in vivo; how it was run: as §1
Rattus norvegicus [4] = assay: Tested for distribution of radioactivity in female rat tissue at 18 hr after intravenous administration in ovaries; assay type: ADME, organism-based; conditions: in vivo; how it was run: as §1
[5] = Adrenal/Tissue ratio calculated from percent dose per gram of tissue determined after 1 day intravenous administration from ovaries; assay type: functional
How it was run: (§3)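 Female Fischer 344 rats (160–180 g), fed ad libitum. Steroid dissolved in EtOH, formulated in Tween 80–EtOH–saline, 5–10 μCi in 1 mL given into a lateral tail vein under light Et₂O anesthesia. Organs removed 1 day post-injection, rinsed, blotted, weighed and gamma counted, 3 rats per time point. Ratios taken from adrenal vs tissue % dose/g.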

Rattus norvegicus [6] = assay: Tested for distribution of radioactivity in female rat tissue at 6 hr after intravenous administration in adrenal; assay type: ADME, organism-based; conditions: in vivo; how it was run: as §1
Rattus norvegicus [7] = assay: Tested for distribution of radioactivity in female rat tissue at 3 day after intravenous administration in ovaries; assay type: ADME, organism-based; conditions: in vivo, 72 h; how it was run: as §1
Rattus norvegicus [8] = assay: Tested for distribution of radioactivity in female rat tissue at 7 day after intravenous administration in blood; assay type: ADME, organism-based; conditions: in vivo, 168 h
How it was run: (§4)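 Female Fischer 344 rats (160–180 g), food and water ad libitum. Se-75-labeled steroid dissolved in EtOH, formulated in Tween 80–EtOH–saline; 5–10 μCi in 1 mL injected into a lateral tail vein under light Et₂O anesthesia. At each time point, 3 rats killed by decapitation under Et₂O. Organs rinsed with saline, blotted, weighed and gamma counted. Values are % dose/g, mean and range.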

Rattus norvegicus [9] = assay: Tested for distribution of radioactivity in female rat tissue at 7 day after intravenous administration in ovaries; assay type: ADME, organism-based; conditions: in vivo, 168 h; how it was run: as §4
Rattus norvegicus [10] = assay: Tested for distribution of radioactivity in female rat tissue at 3 day after intravenous administration in kidney; assay type: ADME, organism-based; conditions: in vivo, 72 h; how it was run: as §1
[11] = Adrenal/Tissue ratio calculated from percent dose per gram of tissue determined after 1 day intravenous administration from liver; assay type: functional; how it was run: as §3
Rattus norvegicus [12] = assay: Tested for distribution of radioactivity in female rat tissue at 21 day after intravenous administration in ovaries; assay type: ADME, organism-based; conditions: in vivo, 504 h; how it was run: as §1
Rattus norvegicus [13] = assay: Tested for distribution of radioactivity in female rat tissue at 7 day after intravenous administration in liver; assay type: ADME, organism-based; conditions: in vivo, 168 h; how it was run: as §4
Rattus norvegicus [14] = assay: Tested for distribution of radioactivity in female rat tissue at 18 hr after intravenous administration in kidney; assay type: ADME, organism-based; conditions: in vivo; how it was run: as §1
Rattus norvegicus [15] = assay: Tested for distribution of radioactivity in female rat tissue at 14d ay after intravenous administration in ovaries; assay type: ADME, organism-based; conditions: in vivo; how it was run: as §1
Rattus norvegicus [16] = assay: Tested for distribution of radioactivity in female rat tissue at 14d ay after intravenous administration in kidney; assay type: ADME, organism-based; conditions: in vivo; how it was run: as §1
Rattus norvegicus [17] = assay: Tested for distribution of radioactivity in female rat tissue at 24 hr r after intravenous administration in adrenal; assay type: ADME, organism-based; conditions: in vivo; how it was run: as §1
[18] = Adrenal/Tissue ratio calculated from percent dose per gram of tissue determined after 1 day intravenous administration from kidney; assay type: functional; how it was run: as §3
Rattus norvegicus [19] = assay: Tested for distribution of radioactivity in female rat tissue at 21 day after intravenous administration in liver; assay type: ADME, organism-based; conditions: in vivo, 504 h; how it was run: as §1
Rattus norvegicus [20] = assay: Tested for distribution of radioactivity in female rat tissue at 1 hr after intravenous administration in kidney; assay type: ADME, organism-based; conditions: in vivo; how it was run: as §1
Homo sapiens [21] = organism: Homo sapiens; assay: Adsorbed radiation dose value was calculated to human adrenals; assay type: functional, Adrenal gland; how it was run: as §2
Rattus norvegicus [22] = assay: Tested for distribution of radioactivity in female rat tissue at 7 day after intravenous administration in adrenal; assay type: ADME, organism-based; conditions: in vivo, 168 h; how it was run: as §4
Rattus norvegicus [23] = assay: Tested for distribution of radioactivity in female rat tissue at 6 hr after intravenous administration in blood; assay type: ADME, organism-based; conditions: in vivo; how it was run: as §1
[24] = Adrenal/Tissue ratio calculated from percent dose per gram of tissue determined after 1 day intravenous administration from blood; assay type: functional; how it was run: as §3
Homo sapiens [25] = organism: Homo sapiens; assay: Adsorbed radiation dose value was calculated to human kidney; assay type: functional; how it was run: as §2
[26] = Adrenal/Tissue ratio calculated from percent dose per gram of tissue determined after 1 day intravenous administration from pancreas; assay type: functional
How it was run: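 Female Fischer 344 rats (160–180 g), food and water ad libitum, lightly anaesthetized with Et2O. [75Se]-labelled steroid was given in Tween 80–EtOH–saline, 5–10 μCi, by lateral tail-vein injection. Rats were killed by decapitation under Et2O; organs were rinsed, blotted, weighed and gamma-counted. Adrenal/tissue ratio is from % dose/g, mean of three rats per time point.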

Rattus norvegicus [27] = assay: Tested for distribution of radioactivity in female rat tissue at 7 day after intravenous administration in kidney; assay type: ADME, organism-based; conditions: in vivo, 168 h; how it was run: as §4
Homo sapiens [28] = organism: Homo sapiens; assay: Adsorbed radiation dose value was calculated to human small intestine; assay type: functional; how it was run: as §2

Work on `CC(C)[Se]CCC[C@H](C)[C@H]1CC[C@H]2[C@@H]3CC=C4C[C@@H](O)CC[C@]4(C)[C@H]3CC[C@]12C` yielded a Dose/g (Rattus norvegicus [1]) of 0.38%, a Dose (Homo sapiens [2]) of 3.4 rd mCi-1 and a Dose/g (Rattus norvegicus [3]) of 18.23%. For the same compound, the Dose/g (Rattus norvegicus [4]) was 6.12%, the Ratio [5] was 9 and the Dose/g (Rattus norvegicus [6]) was 35.61%. It also gave a Dose/g (Rattus norvegicus [7]) of 3.81%, a Dose/g (Rattus norvegicus [8]) of 0.26% and a Dose/g (Rattus norvegicus [9]) of 3.82%. For the same compound, the Dose/g (Rattus norvegicus [10]) was 1.48%, the Ratio [11] was 27.1 and the Dose/g (Rattus norvegicus [12]) was 2.52%. The Dose/g (Rattus norvegicus [13]) was 0.68%, the Dose/g (Rattus norvegicus [14]) was 1.87% and the Dose/g (Rattus norvegicus [15]) was 2.83%. It also gave a Dose/g (Rattus norvegicus [16]) of 0.91%, a Dose/g (Rattus norvegicus [17]) of 47.75% and a Ratio [18] of 30. For the same compound, the Dose/g (Rattus norvegicus [19]) was 0.34%, the Dose/g (Rattus norvegicus [20]) was 1.31% and the Dose (Homo sapiens [21]) was 30 rd mCi-1. It also gave a Dose/g (Rattus norvegicus [22]) of 29.5%, a Dose/g (Rattus norvegicus [23]) of 2.08% and a Ratio [24] of 67.3. For the same compound, the Dose (Homo sapiens [25]) was 3.8 rd mCi-1, the Ratio [26] was 46.4 and the Dose/g (Rattus norvegicus [27]) was 1.34%. The Dose (Homo sapiens [28]) was 3.5 rd mCi-1.
